Consider seven compounds from PMC7617399 (Nature microbiology, 2016).

Where two headings read alike, the source gives them in different places. Some results are limits rather than exact numbers.

One data set addresses ORF57-UAP56 interaction (Homo sapiens, UniProt Q13838). Put plainly: Co-immunoprecipitation of ORF57 with UAP56. The format is cell-based, KSHV / human. To be noted: nucleotide added to HEK-293T lysates (1.25 mM or concentration series). The procedure, abridged:
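1×10^6 HEK-293T transfected with 1 μg ORF57-GFP or GFP plasmid (Lipofectamine), lysed after 24 h on ice for 20 min in modified RIPA (50 mM Tris/HCl, 150 mM NaCl, 1% NP40-alternative, pH 7.6) plus RNase A. Lysate clarified, pre-cleared on protein A for 2 h at 4°C, pulled down on GFP-trap beads with ATP, ADP or ATPγS for 2.5 h at 4°C. Western blot.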

A further data set addresses recombinant GST-UAP56 (Homo sapiens, UniProt Q13838). Put plainly: Microscale thermophoresis binding to UAP56. The following applies: read-out: KD (microscale thermophoresis); FITC-labelled GST-UAP56, 37°C. Summed up:
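GST-UAP56 FITC-labelled, desalted into 20 mM HEPES pH 7.4 with 2 mM MgCl2, used at 100–500 nM. Titrated with test compound in a 1:1 serial dilution from 4.5 mM, final DMSO 20% (v/v). LED power 10–60%, 37°C. KD fitted in thermophoresis mode. Biological replicates.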

The subject of data set [1] is KSHV minor capsid protein (mCP) expression in TREx BCBL1-Rta cells. Kind of data set: Viral late protein mCP expression. It counts as cell-based. The following applies: for EC50: read-out: EC50 24 h (μM) (mCP expression).
The target of data set [2] is purified recombinant UAP56 (GST-UAP56) (Homo sapiens, UniProt Q13838). Put plainly: UAP56 ATPase assay. It counts as biochemical. Summed up:
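2.5 μM GST-UAP56 (E. coli BL-21, glutathione-eluted, buffer-exchanged) with 50 μM yeast tRNA, 35 μM ATP, 2 mM MgCl2, 50 mM KCl, 50 mM Tris/HCl pH 7.6. Screening at 100 μM final compound. IC50 series delivered in DMSO (1% of reaction). 37°C, 30 min, remaining ATP read by Kinase-Glo luminescence. Biological replicates.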

The next data set addresses hTREX-UAP56 interaction (Homo sapiens, UniProt Q13838). Kind of data set: Co-immunoprecipitation of endogenous hTREX with UAP56. It counts as cell-based. The following applies: up to 0.5 mM added to the lysate.
The subject of data set [3] is HSV-1. Put plainly: HSV-1 plaque assay after primary infection. It counts as cell-based. To be noted: increasing concentrations, HFF cells. Summed up: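 HFF (2×10^5) infected with HSV-1 at MOI 0.001 for 1 h and washed twice in PBS. Cells then overlaid with plaque agar (growth medium 1:1 with 2% agarose, 37°C) holding test compound or DMSO (0.1% final). Agarose lifted at 96 h, cells fixed 10 min in 4% paraformaldehyde, stained with 0.5% crystal violet, plaques counted by eye. Lysis also imaged directly.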

The next data set deals with KSHV. Put plainly: Infectious KSHV virion production. To be noted: 2.5 μM, supernatant 72 h after induction. It counts as cell-based. Summed up:
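0.8×10^6 TREx BCBL1-Rta cells reactivated with 2 μg/ml doxycycline and treated with test compound or DMSO. Supernatants filtered at 72 h and used 1:1 on 1×10^6 HEK-293T. At 24 h post-infection, TRIzol RNA assayed by qRT-PCR for viral mRNA, normalised to GAPDH, shown as fold change against DMSO.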

For a further data set, the system named is HCMV. Kind of data set: Infectious HCMV virion production. It counts as cell-based.
Data set [4] relates to TREx BCBL1-Rta cells. Kind of data set: MTS cell viability assay, TREx BCBL1-Rta. It counts as cell-based, human. To be noted: TREx BCBL1-Rta, MTS, mean ± s.e.m. The procedure, abridged:
(§1)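 MTS assay: TREx BCBL1-Rta plated at 1×10^6 cells/ml and treated at once with test compound in DMSO (0.1% of volume, also added to controls). Viability read at 24 and 72 h. Biological replicates.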

Data set [5] relates to ORF57-mediated ORF47 mRNA stabilization and export in HEK-293T cells. Kind of data set: Viral mRNA export assay. The format is cell-based, KSHV. The following applies: 2.5 μM, 18 h. Summed up: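 HEK-293T co-transfected with GFP or ORF57-GFP plus an intronless ORF47 reporter, then exposed to DMSO or test compound for 18 h. RNA taken from whole-cell and cytoplasmic fractions. ORF47 measured by qRT-PCR, normalised to GAPDH, ΔΔCT. n = 3, unpaired t test.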

In a further data set the target is HSP90. To be noted: read-out: Ki (HSP90); reported value; cited from earlier work.
Data set [6] concerns KSHV latent nuclear antigen (LANA). Put plainly: LANA immunoblotting. The format is cell-based. The following applies: immunoblot, range of concentrations.
Data set [7] deals with ORF57-mediated nuclear retention of cellular bulk mRNA in HEK-293T cells. Put plainly: Fluorescence in situ hybridization of poly. To be noted: ORF57-GFP expressing HEK-293T, 24 h treatment. The format is cell-based, human. The procedure, abridged:
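HEK-293T transfected with GFP or ORF57-GFP for 6 h, then DMSO or test compound for 24 h. Poly(A) RNA detected with 5′ Alexa Fluor 546-labelled oligo dT(70) probe, nuclei stained with DAPI, confocal imaging. Cells showing nuclear mRNA retention counted. 4 independent experiments.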

In data set [8] the test system is TREx BCBL1-Rta cells. Kind of data set: Apoptosis assay. The format is cell-based, human. The following applies: 72 h, CCT018159 at 2.5 μM. The procedure, abridged:
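TREx BCBL1-Rta cells exposed to DMSO or test compound for 72 h, washed, then incubated in HEPES buffer with Annexin-V-fluorescein plus propidium iodide to mark apoptotic and necrotic cells. Analysis by flow cytometry. Biological replicates.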

Another data set concerns HEK-293T cells. Kind of data set: MTS cell viability assay, HEK-293T. The format is cell-based, human. The procedure, abridged: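 MTS assay: HEK-293T plated at 0.5×10^6 cells/ml 24 h ahead, then given test compound in DMSO (0.1% of volume, also added to controls). Readings normalised to DMSO wells, n = 5. CC50 from four-parameter variable-slope non-linear regression.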
Data set [9] has as its system HSV-1. Kind of data set: Infectious HSV-1 virion production. It counts as cell-based.
For data set [10], the system named is KSHV viral load in TREx BCBL1-Rta cells. Put plainly: KSHV replication assay. The format is cell-based. The following applies: for EC50: read-out: EC50 72 h (μM) (Viral load).
Data set [11] addresses ADP-bound purified recombinant UAP56 (Homo sapiens, UniProt Q13838). Kind of data set: ADP displacement assay. The format is binding. Summed up: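 Pre-formed ADP-bound enzyme: 5 μM GST-UAP56 (E. coli BL-21) run with 5 μM ATP for 30 min under ATPase-assay buffer conditions. Leftover ATP depleted with ADP-Glo reagent, then test compound added at rising concentrations and incubated 37°C for 30 min. Freed ADP converted to ATP and read by luminescence. n = 3 biological replicates.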

Data set [12] is described as follows: MTS cell viability assay, TREx BCBL1-Rta. It counts as cell-based, human. To be noted: human, TREx BCBL1-Rta cells. The procedure, abridged:
as §1

Where [13] appears, read: reactivated TREx BCBL1-Rta, 72 h, qPCR, mean ± s.e.m.

Sequence of purified recombinant UAP56 (GST-UAP56) (Q13838 whole entry): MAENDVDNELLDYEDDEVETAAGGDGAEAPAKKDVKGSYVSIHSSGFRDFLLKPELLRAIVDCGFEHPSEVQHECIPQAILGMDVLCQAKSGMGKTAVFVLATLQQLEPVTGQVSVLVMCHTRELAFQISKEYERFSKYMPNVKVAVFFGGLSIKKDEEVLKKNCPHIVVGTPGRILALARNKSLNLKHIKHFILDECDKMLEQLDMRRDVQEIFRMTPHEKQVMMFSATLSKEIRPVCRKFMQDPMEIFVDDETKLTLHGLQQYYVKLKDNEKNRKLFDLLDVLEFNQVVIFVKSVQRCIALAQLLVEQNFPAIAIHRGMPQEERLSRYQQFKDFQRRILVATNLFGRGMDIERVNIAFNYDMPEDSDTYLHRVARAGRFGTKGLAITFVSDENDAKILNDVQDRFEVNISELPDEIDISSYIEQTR
Sequence of ORF57-UAP56 interaction (P82979 2-210): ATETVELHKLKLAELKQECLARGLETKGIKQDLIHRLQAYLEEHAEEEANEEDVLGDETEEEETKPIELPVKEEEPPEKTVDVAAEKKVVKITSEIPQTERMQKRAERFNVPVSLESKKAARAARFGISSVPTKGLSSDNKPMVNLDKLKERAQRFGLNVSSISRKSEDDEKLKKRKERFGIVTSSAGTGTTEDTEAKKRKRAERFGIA
Sequence of ORF57-UAP56 interaction (Q13838 2-428): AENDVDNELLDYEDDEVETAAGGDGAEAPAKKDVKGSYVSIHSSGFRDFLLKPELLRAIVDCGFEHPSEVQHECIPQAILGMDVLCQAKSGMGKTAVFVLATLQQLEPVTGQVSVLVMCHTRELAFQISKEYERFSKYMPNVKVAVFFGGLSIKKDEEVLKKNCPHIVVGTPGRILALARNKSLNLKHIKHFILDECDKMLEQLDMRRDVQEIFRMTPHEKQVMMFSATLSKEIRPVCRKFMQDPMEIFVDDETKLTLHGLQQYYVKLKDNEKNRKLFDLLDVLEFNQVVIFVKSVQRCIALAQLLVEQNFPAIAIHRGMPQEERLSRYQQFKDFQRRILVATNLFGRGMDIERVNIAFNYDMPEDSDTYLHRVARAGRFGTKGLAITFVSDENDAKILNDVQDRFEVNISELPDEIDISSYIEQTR
Sequence of recombinant GST-UAP56 (Q13838 whole entry): as the sequence (Q13838 whole entry) above
Sequence of ADP-bound purified recombinant UAP56 (Q13838 whole entry): as above
Sequence of hTREX-UAP56 interaction (Q13838 2-428): as the sequence (Q13838 2-428) above
Sequence of hTREX-UAP56 interaction (P82979 2-210, further chain): as the sequence (P82979 2-210) above

Turning to `Nc1ncnc2c1ncn2[C@@H]1O[C@H](COP(=O)(O)OP(=O)(O)O)[C@@H](O)[C@H]1O` [ADP], the “effect of nucleotide on ORF57-UAP56/hTREX interaction” value on ORF57-UAP56 interaction is on record as “disrupted”.
For the compound `Nc1ncnc2c1ncn2[C@@H]1O[C@H](COP(=O)(O)OP(=O)(O)OP(=O)(O)O)[C@@H](O)[C@H]1O` [ATP], the Kd on recombinant GST-UAP56 was determined as 30.1 ± 4.5 µM. Besides, the “effect of nucleotide on ORF57-UAP56/hTREX interaction” value on ORF57-UAP56 interaction is recorded as “enhanced”.
Turning to `Nc1ncnc2c1ncn2[C@@H]1O[C@H](CO[P@](=O)(O)O[P@](=O)(O)O[P@@](=O)(O)S)[C@@H](O)[C@H]1O` [ATPγS, Adenosine 5′-O-(3-thio)triphosphate], the “effect of nucleotide on ORF57-UAP56/hTREX interaction” value at ORF57-UAP56 interaction is reported as “significantly inhibited”.
Regarding `CCc1cc(-c2n[nH]c(C)c2-c2ccc3c(c2)OCCO3)c(O)cc1O` [CCT018159], in [1] (at 2.5 μM), the mCP expression result is given as “marked reduction”. Besides, in data set [1] (immunoblot), the “concentrations at which mCP inhibition occurred” value lay in the range of 1 to 2.5 µM. The EC50 in data set [1] (reactivated TREx BCBL1-Rta, 24 h, mean ± s.e.m.) is 0.6 ± 0.1 µM; in [10] (setting [13]), 1.1 ± 0.1 µM. Moreover, the “reduction of UAP56 activity” value in [2] (at 100 μM (compound screening)) is on record as over 70%. For the same compound, on hTREX-UAP56 interaction, the “effect on hTREX-UAP56 interaction” value is reported as “did not inhibit”. Further, in the data set on HSV-1 [3], the “cell lysis, plaque size and plaque number” value is “dramatically decreased”. Also, the “reduction of viral mRNA in re-infected cells versus controls” value in the data set with KSHV is listed as 80%. Moreover, the “reduction of HCMV virion production” value in the data set with HCMV (1 μM) is recorded as 50%; in the data set on HCMV (2.5 μM), “over 99%”. The CC50 with TREx BCBL1-Rta cells [4] (read-out: CC50 24 h (μM) (Cell viability), 24 h) amounted to 21.1 ± 1.6 µM; with TREx BCBL1-Rta cells [4] (read-out: CC50 72 h (μM) (Cell viability), 72 h), 16.6 ± 1.1 µM. In addition, on recombinant GST-UAP56, the Kd is 76 ± 3.8 µM. The “effect on ORF57-mediated ORF47 mRNA stabilization and export” value in [5] is recorded as “abolished”. The inhibition constant Ki at HSP90 was 1.8 ± 0.3 µM. Further, the LANA degradation entry in [6] was “no LANA degradation”. Also, the “effect on ORF57-mediated nuclear retention of poly(A) RNA” value in data set [7] is listed as “nuclear retention was lost”. Further, the apoptosis result with TREx BCBL1-Rta cells [8] was “no increase in apoptosis”. In the data set on HEK-293T cells, the non-cytotoxic concentrations was under 15 µM. Moreover, the “reduction in infected cells (HSV-1 re-infection)” value amounted to 50% with HSV-1 [9] (2.5 μM) and 95% in the data set with HSV-1 [9] (5 μM). For the same compound, in data set [10] (discussion), the “potency of antiviral effect relative to IC50 on purified UAP56” value is reported as 30 fold. For the same compound, the “concentration of antiviral effect” value in [10] (discussion, assay not specified) was “around 2 μM”. Further, the “mode of inhibition (ADP displacement)” value in [11] (ADP-bound UAP56, increasing concentrations) is “ATP/ADP-competitive inhibitor”. The half-inhibitory concentration (IC50) in [11] (read-out: IC50 (ADP displacement)) was about 60 µM.
For `CCc1cc(-c2n[nH]c(C)c2-c2ccc(OC)cc2)c(O)cc1O` [Cmpd. 3, 4-Ethyl-6-(4-(4-methoxyphenyl)-3-methyl-1H-pyrazol-5-yl)benzene-1,3-diol], the concentration giving a half-maximal response (EC50) in data set [1] (Human gammaherpesvirus 8, 24 h) is 2.4 ± 0.4 µM. Further, the IC50 in data set [2] stood at 88.7 ± 7.9 µM. In data set [12], the cytotoxic concentration (CC50) at 24 h amounted to 27.9 ± 2.7 µM and half-maximal cytotoxicity (CC50 at 72 h) was put at 14.7 ± 0.5 µM. In data set [10] (Human gammaherpesvirus 8, 72 h), the half-maximal effective concentration (EC50) amounted to 2.7 ± 0.2 µM.
For `CCc1cc(-c2n[nH]c(C(=O)O)c2-c2ccc(OC)cc2)c(O)cc1O` [Cmpd. 4, 3-(5-Ethyl-2,4-dihydroxyphenyl)-4-(4-methoxyphenyl)-1H-pyrazole-5-carboxylic acid], the 50% effective concentration (EC50) in data set [1] (Human gammaherpesvirus 8, 24 h) is over 1000 µM; in data set [10] (Human gammaherpesvirus 8, 72 h) it was 138 ± 45.2 µM. The IC50 in data set [2] is over 1000 µM. In [12], this compound had a 50% cytotoxic concentration (CC50) at 24 h of about 820 µM. In [12], the half-maximal cytotoxic concentration (CC50) at 72 h is over 1000 µM.
`CO[C@H]1/C=C\C=C(/C)C(=O)NC2=CC(=O)C(NCCN(C)C)=C(C[C@@H](C)C[C@H](OC)[C@H](O)[C@@H](C)/C=C(\C)[C@@H]1OC(N)=O)C2=O` [Compound 17-DMAG]: the “UAP56 ATPase inhibition” value in data set [2] (Supplementary Fig. 2a) is given as “no UAP56 ATPase inhibition”. In addition, the LANA degradation entry in [6] is on record as “enhanced”. In addition, the “effect on ORF57-mediated nuclear retention of poly(A) RNA” value in data set [7] is given as “failed to relieve”. In addition, in the data set on TREx BCBL1-Rta cells [8], the apoptosis result was “increased levels of apoptosis and necrosis”. Besides, in [10] (setting [13]), the 50% effective concentration (EC50) was 0.04 ± 0.01 µM.
